Data published in ChEMBL document CHEMBL1158683, “Cytotoxic sesquiterpenoids from Ratibida columnifera” (1999).
≈ marks a conversion by molar mass, not a printed value. Calls of active or inactive are those of the source. No cut-off for these calls is given here.

Tests used:
[1] = Cytotoxicity against human U373 cells; format: functional, U-373MG ATCC; conditions: U373 MG, read-out: ED50 (the source's name)
Lu1 = experiment: Cytotoxicity against human Lu1 cells; format: functional; conditions: read-out: ED50 (the source's name)
HT = experiment: Cytotoxicity against human HT cells; format: functional; conditions: read-out: ED50 (the source's name)
LNCaP = experiment: Cytotoxicity against hormone-dependent human LNCaP cells; format: functional; conditions: read-out: ED50 (the source's name)
ASK = experiment: Cytotoxicity against human ASK cells at 20 ug/mL; format: functional, cell-based
[2] = Cytotoxicity against human multidrug-resistant KB-V1+ cells in presence of vinblastine; format: functional; conditions: read-out: ED50 (the source's name)
ZR-75-1 = experiment: Cytotoxicity against hormone-dependent human ZR751 cells; format: functional; conditions: read-out: ED50 (the source's name)
[3] = Cytotoxicity against human Mel2 cells; format: functional; conditions: read-out: ED50 (the source's name)
A-431 = experiment: Cytotoxicity against human A431 cells; format: functional; conditions: read-out: ED50 (the source's name)
[4] = Cytotoxicity against human BC1 cells; format: functional; conditions: read-out: ED50 (the source's name)
KB = experiment: Cytotoxicity against human KB cells; format: functional; conditions: read-out: ED50 (the source's name)
[5] = Cytotoxicity against human multidrug-resistant KBV1 cells in absence of vinblastine; format: functional; conditions: KB-V1, read-out: ED50 (the source's name)
Col2 = experiment: Cytotoxicity against human Col2 cells; format: functional; conditions: read-out: ED50 (the source's name)
[6] = Inhibition of topoisomerase 2 at 10 to 100 uM
Nucleic Acid = experiment: Binding affinity to DNA assessed as DNA intercalation; format: nucleic-acid assay
A2780 [7] = experiment: Induction of apoptosis in human p53 […] at 15 uM after 24 hrs by TdT assay; format: functional; conditions: in the assay text read “A2780R” for “A2780S”
How it was run: (§1)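 A2780S (p53 wild-type) and A2780R (p53 mutant) ovarian carcinoma cells were exposed for 24 h at 0–30 µM. Cells (10^6) were trypsinized and fixed in 1% methanol-free formaldehyde/PBS for 15 min on ice. They were washed twice with PBS and fixed in 80% EtOH at −20 °C for 16 h. A TdT assay (APO-Direct kit, minor modifications) then scored % apoptotic cells.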

[8] = target: T1, DNA topoisomerase 1 (Homo sapiens) (UniProt P11387); experiment: Inhibition of topoisomerase 1 at 10 to 100 uM
T1 sequence (whole entry): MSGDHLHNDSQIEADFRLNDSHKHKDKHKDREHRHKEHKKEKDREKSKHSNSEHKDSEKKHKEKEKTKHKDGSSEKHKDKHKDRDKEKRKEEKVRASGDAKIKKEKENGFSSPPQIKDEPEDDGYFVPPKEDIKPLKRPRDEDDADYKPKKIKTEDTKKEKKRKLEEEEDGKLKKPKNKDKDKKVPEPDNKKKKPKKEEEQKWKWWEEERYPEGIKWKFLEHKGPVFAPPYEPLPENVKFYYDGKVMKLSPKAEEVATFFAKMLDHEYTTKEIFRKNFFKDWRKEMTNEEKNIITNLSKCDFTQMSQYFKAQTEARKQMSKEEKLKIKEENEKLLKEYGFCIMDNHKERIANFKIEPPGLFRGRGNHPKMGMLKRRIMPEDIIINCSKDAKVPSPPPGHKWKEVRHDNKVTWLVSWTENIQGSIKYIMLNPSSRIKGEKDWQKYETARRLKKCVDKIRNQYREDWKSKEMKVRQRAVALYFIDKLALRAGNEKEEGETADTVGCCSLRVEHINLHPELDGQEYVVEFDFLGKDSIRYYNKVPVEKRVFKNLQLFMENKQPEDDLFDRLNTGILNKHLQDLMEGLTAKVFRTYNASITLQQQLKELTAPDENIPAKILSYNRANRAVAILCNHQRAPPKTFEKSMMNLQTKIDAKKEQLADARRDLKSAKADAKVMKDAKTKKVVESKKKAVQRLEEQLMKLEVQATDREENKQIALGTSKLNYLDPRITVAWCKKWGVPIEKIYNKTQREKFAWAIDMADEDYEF

A2780 [9] = experiment: Induction of apoptosis in human p53 wild type A2780S at 30 uM after 24 hrs by TdT assay; format: functional; how it was run: as §1
A2780 [10] = experiment: Induction of apoptosis in human p53 wild type A2780S at 7.5 uM after 24 hrs by TdT assay; format: functional; how it was run: as §1
A2780 [11] = experiment: Induction of apoptosis in human p53 wild type A2780S at 1.5 uM after 24 hrs by TdT assay; format: functional; how it was run: as §1
A2780 [12] = experiment: Induction of apoptosis in human p53 mutant A2780R at 7.5 uM after 24 hrs by TdT assay
A2780 [13] = experiment: Induction of apoptosis in human p53 mutant A2780R at 0.15 uM after 24 hrs by TdT assay
[14] = Inhibition of tubulin polymerization at 10 to 100 uM
M109 [15] = experiment: Antitumor activity against mouse M109 cells xenografted CDF1 mouse model at 8 mg/kg, ip for 5 days; format: functional; conditions: route intraperitoneal
How it was run: (§2)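 A 2% w/v brei of M109 murine lung carcinoma was prepared in RPMI from harvested solid tumors. Female CDF1 mice (six per group) were implanted ip with 0.5 mL. Compound was given ip daily for 5 days, beginning 1 day after implantation. The endpoint was lifespan, expressed as %T/C (treated over control lifespan × 100%).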

A2780 [16] = experiment: Induction of apoptosis in human p53 […] at 30 uM after 24 hrs by TdT assay; format: functional; conditions: in the assay text read “A2780R” for “A2780S”; how it was run: as §1
A2780 [17] = experiment: Induction of apoptosis in human p53 wild type A2780S at 15 uM after 24 hrs by TdT assay; format: functional; how it was run: as §1
M109 [18] = experiment: Antitumor activity against mouse M109 cells xenografted CDF1 mouse model at 24 mg/kg, ip for 5 days; format: functional; conditions: route intraperitoneal; how it was run: as §2
A2780R = experiment: Induction of apoptosis in human p53 mutant A2780R at 1.5 uM after 24 hrs by TdT assay
A2780 [19] = experiment: Induction of apoptosis in human p53 wild type A2780S at 0.15 uM after 24 hrs by TdT assay; format: functional; how it was run: as §1

| Structure (SMILES) | EC50 [1] [µg/mL] | EC50 (Lu1) [µg/mL] | EC50 (HT) [µg/mL] | EC50 (LNCaP) [µg/mL] | Activity (ASK) | EC50 [2] [µg/mL] | EC50 (ZR-75-1) [µg/mL] | EC50 [4] [µg/mL] | EC50 (KB) [µg/mL] | EC50 [5] [µg/mL] | EC50 (Col2) [µg/mL] | further results |
| --- | --- | --- | --- | --- | --- | --- | --- | --- | --- | --- | --- | --- |
| COc1c(O)cc2oc(-c3ccc(O)cc3)cc(=O)c2c1O [HISPIDULIN] | 8.8 (≈ 29.3 µM) | > 20 | 10.1 (≈ 33.6 µM) | 7.1 (≈ 23.6 µM) | inactive | 1.3 | 1.2 (≈ 4 µM) | > 20 | 18.8 (≈ 62.6 µM) | 8.7 (≈ 29 µM) | > 20 | EC50 [3]: 14.6 µg/mL (≈ 48.6 µM); EC50 (A-431): 1.2 µg/mL (≈ 4 µM) |
| C=C1C(=O)O[C@@H]2[C@@H]1[C@H]1O[C@H]1[C@H](C)[C@@](O)(C(=O)/C=C/C)[C@H]2OC(=O)/C(C)=C\C | 0.2 (≈ 0.531 µM) | 0.5 (≈ 1.33 µM) | 0.16 (≈ 0.425 µM) | – | inactive | 0.9 | – | 0.3 (≈ 0.797 µM) | 0.3 (≈ 0.797 µM) | 0.2 (≈ 0.531 µM) | 0.8 (≈ 2.13 µM) | – |
| C=C1C(=O)O[C@@H]2[C@@H]1CC(=O)[C@H](C)[C@@](O)(C(=O)CC(C)OC)[C@H]2OC(=O)C(C)CC (stereo partly drawn) | – | 4.4 (≈ 10.7 µM) | – | 0.5 (≈ 1.22 µM) | inactive | 5 | – | 1.2 (≈ 2.92 µM) | 6.6 (≈ 16.1 µM) | 4 (≈ 9.75 µM) | 3.1 (≈ 7.55 µM) | – |
| C=C1C(=O)O[C@@H]2[C@@H]1[C@@H](O)C[C@H](C)[C@@](O)(C(=O)/C=C/C)[C@H]2OC(=O)/C(C)=C\C | – | 2.3 (≈ 6.08 µM) | – | 0.4 (≈ 1.06 µM) | inactive | 1.7 | 1.4 (≈ 3.7 µM) | 4.2 (≈ 11.1 µM) | 1.4 (≈ 3.7 µM) | 3 (≈ 7.93 µM) | 5.7 (≈ 15.1 µM) | – |
| C=C1C(=O)O[C@@H]2[C@@H]1C[C@@H](O)[C@H](C)[C@@](O)(C(=O)/C=C/C)[C@H]2OC(=O)C(C)CC (stereo partly drawn) | – | 0.9 (≈ 2.37 µM) | – | 0.5 (≈ 1.31 µM) | inactive | 1.6 | – | 0.8 (≈ 2.1 µM) | 1 (≈ 2.63 µM) | 0.9 (≈ 2.37 µM) | 1.1 (≈ 2.89 µM) | Activity [6]: inactive; Activity (Nucleic Acid): inactive; Activity (A2780 [7]): 31.87%; Activity [8]: inactive; Activity (A2780 [9]): 78.14%; Activity (A2780 [10]): 61.31%; Activity (A2780 [11]): 1.27%; Activity (A2780 [12]): 2.63%; Activity (A2780 [13]): 0.77%; Activity [14]: inactive; T/C (M109 [15]): 103%; Activity (A2780 [16]): 49.25%; Activity (A2780 [17]): 51.67%; T/C (M109 [18]): 113%; Activity (A2780R): 1.66%; Activity (A2780 [19]): 1.17% |
| C=C[C@@](C)(O)C[C@@H](O)/C=C(\C)CC/C=C(\C)COC(C)=O | 6.3 (≈ 21.3 µM) | > 20 | 9.5 (≈ 32.1 µM) | > 20 | inactive | > 20 | – | 8.7 (≈ 29.4 µM) | 3.5 (≈ 11.8 µM) | 10.9 (≈ 36.8 µM) | 6.2 (≈ 20.9 µM) | – |
| C=C1C(=O)O[C@@H]2[C@@H]1CC[C@H](C)[C@@](O)(C(=O)/C=C/C)[C@H]2OC(=O)/C(C)=C\C | 0.2 (≈ 0.552 µM) | 0.4 (≈ 1.1 µM) | 0.4 (≈ 1.1 µM) | 1 (≈ 2.76 µM) | inactive | 0.3 | 1.4 (≈ 3.86 µM) | 0.8 (≈ 2.21 µM) | 0.4 (≈ 1.1 µM) | 1.6 (≈ 4.41 µM) | 0.9 (≈ 2.48 µM) | – |
| C=C1C(=O)O[C@@H]2[C@@H]1CC(=O)[C@H](C)[C@@](O)(C(=O)/C=C/C)[C@H]2OC(=O)C(C)CC (stereo partly drawn) | – | 2.3 (≈ 6.08 µM) | – | 0.4 (≈ 1.06 µM) | inactive | 1.1 | – | 0.5 (≈ 1.32 µM) | 1.1 (≈ 2.91 µM) | 2 (≈ 5.29 µM) | 1.2 (≈ 3.17 µM) | – |
| C=C1C(=O)O[C@@H]2[C@@H]1C[C@@H](O)[C@H](C)[C@@](O)(C(=O)CC(C)O)[C@H]2OC(=O)C(C)CC (stereo partly drawn) | – | 16.8 (≈ 42.2 µM) | – | 8.1 (≈ 20.3 µM) | inactive | > 20 | – | 9 (≈ 22.6 µM) | 12.7 (≈ 31.9 µM) | > 20 | 8.7 (≈ 21.8 µM) | – |
| C=C1C(=O)O[C@@H]2[C@@H]1C[C@@H](O)[C@H](C)[C@@](O)(C(=O)/C=C/C)[C@H]2OC(=O)/C(C)=C\C | 0.2 (≈ 0.529 µM) | 1.1 (≈ 2.91 µM) | 0.3 (≈ 0.793 µM) | 0.16 (≈ 0.423 µM) | inactive | 1.3 | 0.2 (≈ 0.529 µM) | 0.6 (≈ 1.59 µM) | 0.3 (≈ 0.793 µM) | 1.2 (≈ 3.17 µM) | 0.5 (≈ 1.32 µM) | EC50 [3]: 0.5 µg/mL (≈ 1.32 µM); EC50 (A-431): 0.2 µg/mL (≈ 0.529 µM) |
